Active and inactive are the calls of the source. The calls are words filed in the database; no cut-off is given here.
Experiments:
[1] = tested on: HMEC-1; test: Protection against oxidized LDL-induced cytotoxicity in HMEC1 cells assessed as residual cell viability after 24 hrs by MTT assay relative to control; assay type: functional, Homo sapiens
Procedure, shortened: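 HMEC-1 exposed 6 h at 37 °C to native LDL (100 µg apoB/mL) with 1 µM CuSO4 in serum-free RPMI, with or without agent (10 µM, DMSO <0.1%); toxicity of the cell-oxidized LDL read by MTT after 24 h, as % of unstimulated cells kept in fresh RPMI without LDL or antioxidant.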

[2] = Antioxidant activity in HMEC1 cells assessed as inhibition of LDL oxidation at 10 uM after 6 hrs by TBARS assay relative to control; assay type: functional, Homo sapiens, HMEC-1; design: scale not given: the % may be the effect or the level left
Procedure, shortened: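 HMEC-1 (sparse proliferative) in serum-free RPMI-1640 with native LDL 100 µg apoB/mL and CuSO4 1 µM, 37 °C, 6 h; compounds added from DMSO (<0.1% final) at 10 µM just before oxidation, in duplicate. TBARS in medium measured fluorimetrically; expressed as % of TBARS with cells and no agent.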

[3] = tested on: HMEC-1; test: Inhibition of 4-hydroxynonenal-induced carbonyl stress in HMEC1 cells assessed as prevention of increase in carbonylated protein level at 10 uM relative to control; assay type: functional, cell-based; details: Homo sapiens
Procedure, shortened: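 HMEC-1 were incubated overnight with 50 µM 4-HNE in FCS-free RPMI-1640 with the compound, then washed, scraped and pelleted. Protein was derivatized for 1 h at room temperature with 0.1% DNPH in 2 M HCl, precipitated with TCA, and washed with ethanol/ethyl acetate. It was dissolved in 8 M guanidine buffer (pH 7.4) and read at 365 nm. Results are % of unstimulated control, mean of four experiments.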

[4] = tested on: HMEC-1; test: (§1) Cytoprotective activity against ultraviolet irradiation oxidized LDL-induced cytotoxicity in HMEC1 cells assessed as residual cell survival at 10 uM for 24 hrs by MTT assay relative to control; assay type: functional; details: Homo sapiens
Procedure, shortened: (§2)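 HMEC-1 were exposed to UV-C-oxidized LDL. LDL at 2 mg apoB/mL with 2 µmol/L CuSO₄ was irradiated for 2 h at 254 nm, then added to the medium at 200 µg apoB/mL together with the compound. MTT viability was read after 24 h, as % of unstimulated cells in LDL-free medium. Each value is the mean of four determinations.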

[5] = tested on: U-937; test: Inhibition of foam cell formation in LDL exposed human U937 cells assessed as accumulation of red O-stained lipid droplets at 10 uM for 14 hrs by nile red fluorescence assay; assay type: functional, cell-based
Procedure, shortened: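 U937 grown in RPMI with 10% FCS were used at subconfluence. They were incubated for 14 h in fresh RPMI containing native LDL (100 µg/mL), 1 µM CuSO₄ and agent (10 µM). Cells were fixed in 10% paraformaldehyde, stained with 0.5 µg/mL Nile Red, scraped and read fluorometrically (ex 460/em 550 nm). Parallel slides were stained with oil red O and hematoxylin and examined microscopically. Data are the mean of three experiments.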

[6] = as §1; assay type: functional, Homo sapiens, HMEC-1; procedure, shortened: as §2
[7] = tested on: HMEC-1; test: Cytoprotective activity against ultraviolet irradiation oxidized LDL and 4-hydroxynonenal-induced cytotoxicity in HMEC1 cells assessed as cell survival at 10 uM after 24 hrs relative to control; assay type: functional, cell-based; details: Homo sapiens
Procedure, shortened: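 HMEC-1 were exposed to 4-HNE added directly to the medium, or to UV-oxidized LDL. For the oxidized LDL, LDL at 2 mg apoB/mL with 2 µmol/L CuSO₄ was irradiated with UV-C (254 nm) for 2 h and then added at 200 µg apoB/mL. Compounds were present during exposure. Viability was read by MTT after 24 h, as % of cells in LDL-free medium. Each value is the mean of four determinations.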

| SMILES | Activity [1] [%] | Activity [2] [%] | Activity [3] | Activity [4] | Activity [5] | Activity [6] [%] | Activity [7] |
| --- | --- | --- | --- | --- | --- | --- | --- |
| CCOP(=O)(/C=C/c1cc(OC)c(O)c(-c2cc(C=O)cc(OC)c2O)c1)OCC | 63.5 | 67.5 |  |  |  |  |  |
| CC(C)(Sc1cc(C(C)(C)C)c(O)c(C(C)(C)C)c1)Sc1cc(C(C)(C)C)c(O)c(C(C)(C)C)c1 [PROBUCOL] | 92 | 10 |  |  |  |  |  |
| Cc1c(C)c2c(c(C)c1O)CC[C@@](C)(CCC[C@H](C)CCC[C@H](C)CCCC(C)C)O2 [ALPHA-TOCOPHEROL] | 29 | 55 |  |  |  |  |  |
| COc1cc(/C=N/NC(=O)c2ccncc2)cc(-c2cc(/C=N/NC(=O)c3ccncc3)cc(OC)c2O)c1O | 13.5 | 83 | inactive |  |  |  |  |
| CCOP(=O)(/C=C/c1cc(OC)c(O)c(-c2cc(/C=N/Nc3nncc4ccccc34)cc(OC)c2O)c1)OCC.Cl | 61.2 | 4.1 |  | Active |  |  |  |
| CCOP(=O)(/C=C/c1cc(OC)c(O)c(-c2cc(/C=C/P(=O)(OCC)OCC)cc(OC)c2O)c1)OCC | 66 | 67.4 |  |  | Active |  |  |
| COc1cc(/C=N/Nc2nncc3ccccc23)cc(-c2cc(/C=N/Nc3nncc4ccccc34)cc(OC)c2O)c1O.Cl | 82 | 2.8 | Active |  | Active | 80 | Active |
| COc1cc(C=O)cc(-c2cc(C=O)cc(OC)c2O)c1O | 40.5 | 86.2 |  |  |  |  |  |
| CCOP(=O)(/C=C/c1cc(OC)c(O)c(-c2cc(/C=N/NC(=O)c3ccncc3)cc(OC)c2O)c1)OCC | 31.2 | 67.5 |  |  |  |  |  |

— ChEMBL document CHEMBL1150353, “Development of novel antiatherogenic biaryls: design, synthesis, and reactivity” (2008)
